Assays:
[1] = Antagonist activity at human alpha6beta2delta GABAA receptor expressed in HEK293 Flp-In cells by FMP assay; assay type: cell-based, Flp-In-293
Outline: (§1)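 HEK293 Flp-In cells stably expressing human δ subunit, transiently transfected with human α and β subunits (1:1) to form αβδ receptors. Read-out is the FLIPR membrane potential dye ΔRFU, baseline to peak/plateau, with GABA EC80 as agonist. Four-parameter fit of concentration–inhibition curves gives IC50, from at least three independent experiments.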

[2] = target: T1, GABA-A receptor; alpha-1/beta-2/gamma-2 (Homo sapiens, UniProt P14867+P18507+P47870); experiment: Antagonist activity at human alpha1beta2gamma2 GABAA receptor expressed in HEK293 cells by FMP assay; assay type: cell-based
T1 sequence (P14867 whole entry): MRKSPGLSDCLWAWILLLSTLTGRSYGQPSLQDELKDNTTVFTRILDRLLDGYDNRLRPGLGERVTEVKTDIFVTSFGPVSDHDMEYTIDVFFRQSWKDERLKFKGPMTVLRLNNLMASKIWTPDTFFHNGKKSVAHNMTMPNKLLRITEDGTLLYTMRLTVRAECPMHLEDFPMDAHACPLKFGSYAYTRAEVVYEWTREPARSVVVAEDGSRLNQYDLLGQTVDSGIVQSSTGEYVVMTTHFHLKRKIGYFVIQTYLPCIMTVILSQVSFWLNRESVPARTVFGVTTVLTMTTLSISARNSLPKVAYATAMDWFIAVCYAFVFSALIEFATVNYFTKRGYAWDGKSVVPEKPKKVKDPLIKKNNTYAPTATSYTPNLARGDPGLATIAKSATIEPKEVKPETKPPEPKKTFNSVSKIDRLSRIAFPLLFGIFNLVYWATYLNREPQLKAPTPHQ
T1 sequence (P47870 whole entry): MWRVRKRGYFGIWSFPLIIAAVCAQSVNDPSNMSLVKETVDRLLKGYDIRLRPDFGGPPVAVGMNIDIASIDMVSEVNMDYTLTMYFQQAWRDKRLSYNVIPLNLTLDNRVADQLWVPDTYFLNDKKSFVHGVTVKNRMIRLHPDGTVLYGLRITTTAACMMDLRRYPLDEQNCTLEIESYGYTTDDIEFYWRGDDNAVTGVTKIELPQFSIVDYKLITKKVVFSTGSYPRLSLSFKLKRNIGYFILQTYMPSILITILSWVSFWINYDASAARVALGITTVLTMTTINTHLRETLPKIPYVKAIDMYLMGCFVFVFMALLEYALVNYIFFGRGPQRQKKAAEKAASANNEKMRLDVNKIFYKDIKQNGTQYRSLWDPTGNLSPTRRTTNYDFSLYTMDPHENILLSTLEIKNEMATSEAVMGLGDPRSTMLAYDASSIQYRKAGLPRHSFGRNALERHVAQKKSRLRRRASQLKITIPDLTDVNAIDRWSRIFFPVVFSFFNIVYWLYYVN
T1 sequence (P18507 whole entry): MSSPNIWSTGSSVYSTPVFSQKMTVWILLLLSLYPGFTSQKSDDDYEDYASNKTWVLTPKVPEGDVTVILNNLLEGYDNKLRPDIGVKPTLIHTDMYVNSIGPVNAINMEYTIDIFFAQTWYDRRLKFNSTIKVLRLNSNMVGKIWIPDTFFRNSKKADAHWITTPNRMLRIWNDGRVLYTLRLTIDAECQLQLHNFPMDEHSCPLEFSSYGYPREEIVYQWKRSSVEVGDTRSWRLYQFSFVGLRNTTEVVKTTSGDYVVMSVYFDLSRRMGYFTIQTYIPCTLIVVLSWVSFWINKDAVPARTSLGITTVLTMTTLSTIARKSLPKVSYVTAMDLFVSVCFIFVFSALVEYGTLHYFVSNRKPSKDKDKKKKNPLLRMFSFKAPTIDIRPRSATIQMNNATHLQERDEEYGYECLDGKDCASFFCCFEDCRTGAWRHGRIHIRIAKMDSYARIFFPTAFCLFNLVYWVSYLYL
Outline: (§2)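 Human αβγ2 receptors in HEK293 cells: α1β2γ2 stably expressed, other αβγ2 subtypes transiently transfected into HEK293 Flp-In background cells (α:β:γ 1:1:2). FLIPR membrane potential assay with ΔRFU baseline to peak/plateau and GABA EC80 as agonist. IC50 from a four-parameter fit, at least three independent experiments.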

[3] = tested on: GABAA receptor α4β2δ (human); experiment: Antagonist activity at human alpha4beta2delta GABAA receptor expressed in HEK293 Flp-In cells by FMP assay
[4] = target: T2, Gamma-aminobutyric acid receptor subunit alpha-1/beta-2/delta (Homo sapiens, UniProt O14764+P14867+P47870); experiment: Antagonist activity at recombinant human alpha1beta2delta GABAA receptor expressed in HEK293 Flp-In cells by FMP assay; assay type: cell-based, Flp-In-293; outline: as §1
T2 sequence (P14867 whole entry): T1 sequence (P14867 whole entry)
T2 sequence (P47870 whole entry): T1 sequence (P47870 whole entry)
T2 sequence (O14764 whole entry): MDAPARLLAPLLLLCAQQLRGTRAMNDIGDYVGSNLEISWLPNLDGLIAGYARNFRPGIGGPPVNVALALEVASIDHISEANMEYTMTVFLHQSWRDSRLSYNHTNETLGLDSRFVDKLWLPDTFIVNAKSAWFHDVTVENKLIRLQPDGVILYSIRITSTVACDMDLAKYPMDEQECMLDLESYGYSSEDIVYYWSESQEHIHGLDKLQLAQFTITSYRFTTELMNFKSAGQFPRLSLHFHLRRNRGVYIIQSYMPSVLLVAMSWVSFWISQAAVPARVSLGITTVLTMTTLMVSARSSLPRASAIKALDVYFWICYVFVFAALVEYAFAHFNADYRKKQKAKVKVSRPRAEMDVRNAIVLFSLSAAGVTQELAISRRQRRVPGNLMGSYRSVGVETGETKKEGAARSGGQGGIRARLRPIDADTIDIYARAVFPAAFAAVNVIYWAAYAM

[5] = target: T3, GABA A receptor alpha-3/beta-2/gamma-2 (Homo sapiens, UniProt P18507+P34903+P47870); experiment: Antagonist activity at human alpha3beta2gamma2 GABAA receptor expressed in HEKcells by FMP assay; assay type: cell-based, HEK; outline: as §2
T3 sequence (P47870 whole entry): T1 sequence (P47870 whole entry)
T3 sequence (P18507 whole entry): T1 sequence (P18507 whole entry)
T3 sequence (P34903 whole entry): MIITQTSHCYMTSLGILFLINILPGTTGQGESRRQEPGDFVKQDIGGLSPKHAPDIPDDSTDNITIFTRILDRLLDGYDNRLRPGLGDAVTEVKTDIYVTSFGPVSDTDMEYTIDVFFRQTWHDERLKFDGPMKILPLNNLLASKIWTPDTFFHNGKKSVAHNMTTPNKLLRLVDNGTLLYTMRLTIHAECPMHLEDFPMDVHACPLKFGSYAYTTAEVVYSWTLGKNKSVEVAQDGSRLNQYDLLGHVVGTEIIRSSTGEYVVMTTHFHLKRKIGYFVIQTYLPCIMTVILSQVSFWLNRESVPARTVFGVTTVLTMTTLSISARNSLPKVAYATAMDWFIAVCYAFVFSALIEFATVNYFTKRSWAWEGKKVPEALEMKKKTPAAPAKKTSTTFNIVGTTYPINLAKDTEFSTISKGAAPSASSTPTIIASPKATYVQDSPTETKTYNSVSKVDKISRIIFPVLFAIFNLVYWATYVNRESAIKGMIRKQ

[6] = Homo sapiens, Flp-In-293, read-out: pIC50 (converted)

Row | SMILES | IC50 [1, 6] [nM] | IC50 ([1]; flp-in-293) [nM] | IC50 [2] [nM] | IC50 ([2]; read-out: pIC50 (converted)) [nM] | IC50 [3, 6] [nM] | IC50 ([3]; flp-in-293) [nM] | IC50 [4] [nM] | IC50 ([4]; read-out: pIC50 (converted)) [nM] | IC50 [5] [nM] | IC50 ([5]; read-out: pIC50 (converted)) [nM]
1 | Cc1ccc(C(=O)N2CCC3(CCNCC3)CC2)cc1 | 8710 | 8870 | 10000 | 10000 | 2140 | 2150 | – | – | – | –
2 | Cc1cccc(C(=O)N2CCC3(CCNCC3)CC2)c1 | 1910 | 1950 | 2180 | 2190 | 251 | 250 | – | – | – | –
3 | CC(=O)Nc1cccc(C(=O)N2CCC3(CCNCC3)CC2)c1 | – | – | – | – | – | – | 6680 | 6760 | 290 | 288
4 | O=C(Nc1cccc(C(=O)N2CCC3(CCNCC3)CC2)c1)c1cccs1 | – | – | – | – | – | – | – | 245 | 79 | 79.4

Source: ChEMBL document CHEMBL5096209, “Structure-Activity Studies of 3,9-Diazaspiro[5.5]undecane-Based γ-Aminobutyric Acid Type A Receptor Antagonists with Immunomodulatory Effect” (J Med Chem, 2021)
